Bioassay records deposited in PubChem BioAssay by The Scripps Research Institute Molecular Screening Center.
NPY2 pot ag: human NPY-Y2 potentiation or agonism, primary screen. activation, % at 3.6 µM. P49146. cells expressing NPY-Y2, potentiator/agonist read-out. AID 1359. hit rate 0.45% among 220,000; in the data active means activation above about 27%;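 further: cells stimulated with NPY near EC25 plus isoproterenol at EC100; 0% = vehicle plus submaximal agonist and 100% = vehicle plus saturating agonist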
Target sequence (P49146 whole entry, looked up): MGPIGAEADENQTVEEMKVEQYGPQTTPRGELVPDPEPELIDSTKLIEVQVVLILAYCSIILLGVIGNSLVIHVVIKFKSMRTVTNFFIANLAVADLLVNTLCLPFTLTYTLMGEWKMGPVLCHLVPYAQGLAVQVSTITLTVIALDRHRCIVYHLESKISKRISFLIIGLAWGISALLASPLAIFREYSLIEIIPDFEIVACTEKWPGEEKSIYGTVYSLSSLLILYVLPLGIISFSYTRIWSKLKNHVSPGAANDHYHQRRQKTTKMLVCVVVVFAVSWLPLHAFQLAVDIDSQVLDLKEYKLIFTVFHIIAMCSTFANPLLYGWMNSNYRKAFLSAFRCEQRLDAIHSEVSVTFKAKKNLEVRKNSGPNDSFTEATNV
NPY-Y1 PAM-ag: potentiators or agonists of human neuropeptide Y receptor Y1 | hit rate 0.37% among 220,000 | NPY-Y1 expressing cells, potentiator/agonist activation | AID 1304 | P25929 | activation, % at 3.6 µM; in the data active means activation above about 33%, passing the limit was not always enough;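 further: cells stimulated with NPY at EC10 then isoproterenol at EC100; 0% = low agonist plus stimulus and 100% = saturating agonist plus stimulus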
Target sequence (P25929 whole entry, looked up): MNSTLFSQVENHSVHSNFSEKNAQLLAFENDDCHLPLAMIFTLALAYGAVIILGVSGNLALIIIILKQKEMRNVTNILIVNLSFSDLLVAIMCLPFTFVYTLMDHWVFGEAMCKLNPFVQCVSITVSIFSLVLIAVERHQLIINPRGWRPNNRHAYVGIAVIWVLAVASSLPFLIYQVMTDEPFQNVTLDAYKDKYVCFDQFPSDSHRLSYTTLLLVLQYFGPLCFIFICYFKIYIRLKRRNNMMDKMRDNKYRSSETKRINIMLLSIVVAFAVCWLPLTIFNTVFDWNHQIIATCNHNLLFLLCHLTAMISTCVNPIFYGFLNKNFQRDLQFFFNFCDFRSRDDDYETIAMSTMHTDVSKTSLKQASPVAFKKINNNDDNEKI
NPY Y2 blocker: NPY-Y2 (human) receptor antagonism. hit rate 0.99% among 140,000. AID 793. inhibition, % at 2.7 µM. NPY-Y2 expressing cells, antagonist mode. P49146; in the data active means inhibition above about 17%;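 further: 0% = vehicle with agonist challenge and 100% = reference antagonist with challenge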
NPY-Y1 antag: NPY-Y1 (human) receptor antagonism | P25929 | HEK293-CNG Y1 cells, membrane potential fluorescence; NPY at EC95, then isoproterenol | inhibition, % at 3.6 µM | hit rate 1% among 200,000;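 active means inhibition above the campaign mean inhibition of all tested compounds plus 3 SD, cut at about 20% in these data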;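 further: 0% = DMSO wells given NPY plus isoproterenol and 100% = isoproterenol alone without NPY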
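Test system: HEK293 cells co-expressing NPY Y1 receptor and cyclic-nucleotide gated channel; Also added: NPY (25 nM), isoproterenol (1 µM), Ro 20-1724 (25 µM); Compound dosing: one concentration, 3.6 µM, in 0.4% DMSO; Timing: dye 3 h, compound 60 min room temperature, stimulation 45 min; Technique: Membrane-potential fluorescent dye readout.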
NPY1 antag ctr: human NPY-Y1 antagonism in NPY-Y2 counter-screen | cell-based NPY-Y1 antagonism counterscreen | hit rate 19% among 710 | shares compounds with NPY Y2 blocker | inhibition, % at 3.6 µM; in the data active means inhibition above about 20%;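 further: cells challenged with NPY then isoproterenol with cAMP sensed through a CNG channel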
NPY2 antag conf: confirmation of human neuropeptide Y receptor Y2 antagonists. shares compounds with NPY Y2 blocker. HEK293 NPY-Y2 CNG channel, membrane potential fluorescence. inhibition, % at 2.8 µM. hit rate 32% among 710;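 active means mean inhibition of triplicate wells above the hit cutoff set in the primary screen, cut at about 17% in these data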;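 further: 0% = DMSO with NPY challenge and 100% = BIIE0246 high control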
Numbers without * were called inactive; . = not tested or not shown. The list is not random: actives were taken first. Their share in the collection is about 1.8%.

SMILES | NPY2 pot ag | NPY-Y1 PAM-ag | NPY Y2 blocker | NPY-Y1 antag | NPY1 antag ctr | NPY2 antag conf
N#CC(C#N)=C1C=CC=CN1/C(=C\c1ccco1)C(=O)c1ccc(Cl)cc1 | -7.9 | -1.1 | 17.8* | -1.5 | 15.5 | 82.9*
CC12CCC(C(=O)Nc3ccc4c(c3)OCCO4)(OC1=O)C2(C)C (stereo unspecified) | 13.2 | 18.5 | -0.1 | -1.3 | . | .
CCOC(=O)C1CCN(C(=O)CCS(=O)(=O)c2ccc3c(c2)CCN3C(=O)CC)CC1 | 14.8 | 25.9 | . | -1.1 | . | .
CCN(CC)c1nc2cc(OC)ccc2cc1C#N | 15.1 | -1.9 | 23.2* | 2.8 | 1.4 | 4.5
COc1ccccc1-n1c(SCC(N)=O)nnc1-c1ccccc1 | 12.3 | 13.3 | 4.3 | -4.2 | . | .
COc1cccc(-c2cc(C(=O)NC3CCCC3)no2)c1 | 0.2 | -1.0 | 8.3 | 0.2 | . | .
Cc1ccc(-c2cc(C(=O)NCc3ccc4c(c3)OCO4)no2)cc1 | -12.3 | -40.9 | 17.6* | 17.4 | 14.2 | 10.4
O=C(COc1ccccc1)Nc1cc(C(F)(F)F)ccc1N1CCCC1 | -24.2 | -12.8 | 19.6* | 19.8 | 26.8* | 14.7
Clc1ccc(CSc2cc3c(nn2)-c2ccccc2CC3)cc1Cl | -23.7 | -50.3 | 19.6* | 15.7 | 19.9 | 35.8*
CCOC(=O)c1ccccc1NC(=O)CSc1nnc(COc2ccccc2C)n1C | -17.4 | -16.8 | 18.6* | 14.4 | 17.5 | 11.1
COc1ccccc1CCNCc1ccc(OC)c(OCc2ccccc2)c1 | -36.5 | -2.9 | 19.7* | 2.8 | 7.8 | 92.0*
O=C(/C=C/c1ccc(Br)cc1)N1CCN(c2cccc(C(F)(F)F)c2)CC1 | -11.8 | -9.1 | 19.4* | 6.6 | 24.0* | 24.6*
COC(=O)C1=C(C(=O)OC)SC2(S1)C(C(=O)OC)=C(C(=O)OC)SC1=C2c2cccc(C)c2NC1(C)C | -3.2 | 7.5 | 17.6* | 5.0 | 9.4 | 33.5*
CC1=CC(=O)c2ccccc2C1=O | 1.1 | 1.6 | 1.0 | -2.5 | . | .
O=C(COc1ccccc1)Nc1ccccc1N1CCCCC1 | -3.5 | -61.0 | 10.8 | 10.7 | . | .
O=S(=O)(Nc1nc2ccccc2[nH]1)c1ccc2ccccc2c1 | -18.0 | -37.1 | 18.6* | 16.7 | 12.3 | 7.7
COc1ccc(Cc2nc(-c3ccncc3)no2)cc1 | -0.2 | -12.9 | . | 3.8 | . | .
O=C(Nc1ccccc1)N(C1=NCCCCS1)c1ccccc1 | 5.2 | -12.8 | 1.0 | 4.3 | . | .
Cc1ccccc1N1C(=O)c2ccccc2N2C(=O)c3ccccc3C12 (stereo unspecified) | -17.0 | -9.1 | 22.7* | 12.0 | 4.8 | 6.9
COc1ccc(NC(=S)N(CCc2c(C)[nH]c3ccc(C)cc23)Cc2cccs2)cc1 | -3.8 | 1.3 | 0.4 | 0.7 | . | .
CCC1CCCCN1S(=O)(=O)c1ccc(C(=O)Nc2nnc(-c3ccccc3Cl)o2)cc1 (stereo unspecified) | 16.7 | 5.3 | -2.9 | 2.1 | . | .
N#Cc1nc(-c2ccc(Cl)cc2)oc1NCc1cccc2c1OCO2 | -7.1 | -38.2 | 19.8* | 12.1 | 21.1* | 19.6*
CC(=O)c1cccc(NC(=O)/C(=C\c2ccco2)NC(=O)c2cccs2)c1 | -9.4 | 0.2 | 0.5 | 4.5 | . | .
CC(C)NCC(O)COCCOc1ccc(C(C)(C)C)cc1 (stereo unspecified) | -26.1 | -47.1 | 24.0* | 5.4 | 3.2 | 8.8
Cn1nccc1C(=O)Nc1cccc(C(F)(F)F)c1 | 15.1 | 13.3 | . | 1.7 | . | .
SMILES | NPY2 pot ag | NPY-Y1 PAM-ag | NPY Y2 blocker | NPY-Y1 antag | NPY1 antag ctr | NPY2 antag conf
CCCCc1nc2ccccc2c(NC(=O)CNC(C)(C)C)c1CCC | 1.5 | -8.6 | -0.5 | 4.3 | . | .
Cc1nn(Cc2ccccc2Cl)c(C)c1C(=O)NCCN1C(=O)S/C(=C\c2ccccc2)C1=O | 7.6 | 6.7 | 22.1* | -1.1 | 4.1 | 4.0
CCCCc1nc2ccccc2c(N)c1CCC (tested in a mixture with another compound) | 8.1 | -48.6 | 18.3* | 15.4 | 5.2 | 4.8
O=C(COC(=O)/C=C/c1cccc(Cl)c1)Nc1ccccc1-c1ccccc1 | -0.9 | -13.4 | 18.8* | 7.0 | 21.0* | 29.9*
CCOC(=O)c1c(-c2ccc(C)o2)csc1NC(=O)COC(=O)c1cccs1 | -4.0 | -26.1 | 20.0* | 3.6 | 4.8 | 2.5
CCN(CC)CC#CCC(C)(c1ccccc1)c1ccccc1 | -25.6 | -54.1 | 17.9* | 11.5 | 12.7 | 21.4*
CN(C)CCNC(=O)COc1ccc(Cl)cc1Cl | -10.8 | -16.8 | 5.3 | -7.7 | . | .
COc1ccc(OC)c(CN2CCC(CO)(CCOc3ccccc3)CC2)c1 | -49.2 | -39.0 | . | 11.4 | . | .
CCOc1ccc(NC(=S)N2CCC(C(O)(c3ccccc3)c3ccccc3)CC2)cc1 | -8.8 | -4.3 | 54.4* | 1.7 | -2.5 | 94.2*
Cc1ccc(NCc2nnc(SCc3ccc(C#N)cc3)n2Cc2ccco2)c(C)c1 | 9.3 | 14.4 | -0.3 | 1.1 | . | .
O=C(COC(=O)c1cccc(Cl)c1)Nc1cc(Cl)ccc1Oc1ccccc1 | -1.2 | -9.9 | 19.4* | 13.6 | 13.7 | 11.9
O=C1NC(=O)C(CC(=O)N(Cc2cccs2)C2(C(=O)NC3CCCC3)CCCCC2)N1 (stereo unspecified) | -15.6 | -35.0 | 3.0 | 11.4 | . | .
Cc1ccc(SCc2[nH]nc3c2C(c2cccnc2)C(C#N)=C(N)O3)cc1 (stereo unspecified) | 6.8 | -12.6 | 18.4* | 5.9 | 93.5* | 80.8*
Cc1ccc(C(C(=O)NC2CCCCC2)N(CC2CCCO2)C(=O)CNC(=O)c2ccco2)cc1 (stereo unspecified) | -3.0 | 2.4 | 1.2 | -1.7 | . | .
N#Cc1cc2ccccc2nc1SCC(=O)Nc1ccccc1N1CCOCC1 | -1.1 | 8.8 | 17.3* | 8.4 | 0.1 | 3.7
CCc1nc(N2CCCCC2)c2oc3ccccc3c2n1 | -31.1 | -30.1 | 14.1 | 7.5 | . | .
N#C/C(=C\c1cn(Cc2ccc(F)cc2)c2ccccc12)C(=O)NCc1ccco1 | 2.6 | -14.1 | 18.1* | -0.2 | 0.9 | 5.1
O=C(NCCN1CCOCC1)N1c2ccccc2Sc2ccccc21 | 2.0 | -10.4 | 1.1 | 5.7 | . | .
N/C(=N\OC(=O)COc1ccccc1Cl)c1ccc(Cl)cc1 | -23.9 | -23.0 | 17.9* | 8.4 | 5.6 | 10.2
C#CCn1c(=NC(=O)CN2C(=O)CCC2=O)sc2cccc(OC)c21 | -12.7 | 4.8 | . | . | . | .
COCCn1c(N)c(N(Cc2ccccc2)C(=O)Cc2ccccc2F)c(=O)[nH]c1=O | 5.8 | 13.1 | . | -4.1 | . | .
CCN(CC)CC(=O)Nc1sc(C)c(C)c1C(=O)c1ccc(C)cc1 | -7.2 | -16.4 | . | 2.4 | . | .
CCN1CCN(c2ccc(S(=O)(=O)N3CCCCC3)cc2NC(=O)c2ccc(F)cc2)CC1 | -7.8 | 8.9 | 18.4* | 2.5 | -0.1 | 7.1
CCOC(=O)c1c(NC(=O)COC(=O)CCS(=O)(=O)c2ccc(C)cc2)sc(C)c1C | 9.3 | -9.5 | 0.8 | 7.6 | . | .
CCOC(=O)C1CCCN(c2nc(C)nc3c2oc2ccccc23)C1 (stereo unspecified) | -22.0 | -10.3 | 18.1* | 6.6 | 14.5 | 14.3
